Assays:
[1] = biological target: Delta-type opioid receptor (Rattus norvegicus, UniProt P33533); experiment: Ability to inhibit [3H]DADLE binding to rat brain delta receptor
Procedure, shortened: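 [3H]DADLE (1.7-2.5 nM) on rat brain membranes, 3-4 h at 25 °C in 10 mM Tris-HCl pH 7.4 with 100 mM choline chloride, 3 mM MnCl2, 100 nM DAMGO blocking μ sites, and protease inhibitors. Nonspecific with 20 μM levallorphan. 8–10 concentrations, run twice; dilutions in Tris/1 mg/mL BSA. IC50 and slope factor from curve fitting.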

[2] = biological target: Mu-type opioid receptor (Rattus norvegicus, UniProt P33535); experiment: Ability to inhibit [3H]DAMGO binding to rat brain Opioid receptor mu 1
Sequence of Mu-type opioid receptor (P33535 whole entry): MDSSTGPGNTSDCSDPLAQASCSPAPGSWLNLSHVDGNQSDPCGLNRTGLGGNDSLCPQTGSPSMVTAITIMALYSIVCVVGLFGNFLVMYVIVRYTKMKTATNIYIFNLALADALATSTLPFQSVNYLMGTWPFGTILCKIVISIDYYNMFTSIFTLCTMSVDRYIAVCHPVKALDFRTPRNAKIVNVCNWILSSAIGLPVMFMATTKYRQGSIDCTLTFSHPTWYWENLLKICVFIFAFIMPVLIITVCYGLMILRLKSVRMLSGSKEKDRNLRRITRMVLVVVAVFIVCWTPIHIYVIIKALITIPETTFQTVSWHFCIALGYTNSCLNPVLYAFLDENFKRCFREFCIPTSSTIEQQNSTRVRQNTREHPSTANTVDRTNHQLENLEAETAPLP
Procedure, shortened: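 Rat brain membranes labelled with [3H]DAMGO (1-3 nM), 4 h at 25 °C in 50 mM Tris-HCl pH 7.4 with protease inhibitor cocktail. Nonspecific with 20 μM levallorphan. 8–10 concentrations, run twice; dilutions in Tris with 1 mg/mL BSA, 1 mM stocks in Tris containing 10% DMSO/5% Emulphor. IC50 and slope factor from curve fitting.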

[3] = biological target: Kappa-type opioid receptor (Cavia porcellus, UniProt P41144); experiment: Ability to inhibit [3H]U-69593 binding to guinea pig Opioid receptor kappa 1
Sequence of Kappa-type opioid receptor (P41144 whole entry): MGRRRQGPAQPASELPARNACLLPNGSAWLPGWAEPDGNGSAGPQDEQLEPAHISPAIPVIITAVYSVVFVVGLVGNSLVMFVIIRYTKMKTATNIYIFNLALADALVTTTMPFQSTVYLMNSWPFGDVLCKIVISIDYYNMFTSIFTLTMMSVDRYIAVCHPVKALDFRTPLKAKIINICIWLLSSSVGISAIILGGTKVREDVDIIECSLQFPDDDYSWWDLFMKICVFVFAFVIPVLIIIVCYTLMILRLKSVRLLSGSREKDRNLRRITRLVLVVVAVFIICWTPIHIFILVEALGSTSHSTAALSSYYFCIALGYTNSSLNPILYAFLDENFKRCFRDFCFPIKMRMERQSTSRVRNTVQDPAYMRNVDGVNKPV
Procedure, shortened: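 Guinea pig brain membranes depleted of μ and δ sites by BIT/FIT pretreatment, labelled with [3H]U69,593 (1.2-2.3 nM), 4-6 h at 25 °C in 50 mM Tris-HCl pH 7.4 with protease inhibitors and 1 μg/mL captopril. Nonspecific with 1 μM U69,593. 8–10 concentrations, run twice; IC50 and slope factor from curve fitting.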

[4] = biological target: Sigma 2 receptor; experiment: Ability to inhibit [3H](+)-DTG binding to rat liver Sigma receptor type 2 in presence of dextrallorphan
Procedure, shortened: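 Rat liver membranes (male Sprague–Dawley, 150–200 g; Tris/sucrose homogenisation, differential centrifugation, 25 °C preincubation). 160 μg protein with 5 nM [3H]DTG plus 1 μM dextrallorphan to mask σ1, 50 mM Tris-HCl pH 8.0, 120 min at 25 °C. Nonspecific with 10 μM haloperidol. Filtration. 12 concentrations (0.05–10 000 or 0.5–100 000 nM); Ki via Cheng–Prusoff with Scatchard Kd; 2–3 experiments in duplicate, ±SEM.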

[5] = tested on: Sigma 2 receptor; experiment: Ratio of binding affinity towards guinea-pig brain […] receptor to rat liver sigma-2 receptor
[6] = Ability to inhibit [3H](+)-pentazocine binding to guinea pig brain Sigma receptor type 1

Sequence of Delta-type opioid receptor (P33533 whole entry): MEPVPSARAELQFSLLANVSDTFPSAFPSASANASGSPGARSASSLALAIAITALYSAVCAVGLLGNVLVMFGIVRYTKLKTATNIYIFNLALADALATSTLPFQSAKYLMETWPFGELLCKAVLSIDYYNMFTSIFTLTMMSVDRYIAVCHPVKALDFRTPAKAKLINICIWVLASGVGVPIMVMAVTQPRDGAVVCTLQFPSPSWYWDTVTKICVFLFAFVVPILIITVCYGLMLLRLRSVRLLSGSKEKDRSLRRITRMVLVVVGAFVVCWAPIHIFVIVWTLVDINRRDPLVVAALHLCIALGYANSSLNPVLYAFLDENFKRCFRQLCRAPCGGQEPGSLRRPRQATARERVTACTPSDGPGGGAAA

SMILES | Ki [1] [µM] | Ki [2] [µM] | Ki [3] [µM] | Ki [4] [µM] | Ratio [5] | Ki [6] [µM]
CN1CCC2(c3cccc(O)c3)CC(=O)/C(=C/C3CC3)C1C2 (stereo not drawn) | > 1 | 0.0112 | > 0.5 | 0.356 | 0.18 | 
CN1CCC2(c3cccc(O)c3)CC(=O)/C(=C/c3ccc4ccccc4c3)C1C2 (stereo not drawn) | 0.142 | 0.0022 | > 0.5 | 0.0802 | 0.21 | 
COc1ccc(/C=C2/C(=O)CC3(c4cccc(O)c4)CCN(C)C2C3)cc1 (single isomer, unassigned; (+)) [listing 1 of 2 here] | 0.127 | 0.0039 | > 0.5 | 0.0216 |  | 
COc1cccc(C23CCN(C)C(C2)/C(=C\c2ccccc2)C(=O)C3)c1 (single isomer, unassigned; (+)) [listing 1 of 2 here] |  |  | > 0.5 | 0.052 |  | 
CN1CCC2(c3cccc(O)c3)CC(=O)/C(=C/c3cccc(I)c3)C1C2 (stereo not drawn) | 0.141 | 0.0091 | > 0.5 | 0.024 | 68 | 
CN1CCC2(c3cccc(O)c3)CC(=O)/C(=C/c3ccccc3)C1C2 (stereo in doubt; (-)-2) [listing 1 of 2 here] |  |  |  |  | 0.06 | 
COc1ccc(/C=C2/C(=O)CC3(c4cccc(O)c4)CCN(C)C2C3)cc1 (single isomer, unassigned; (-)) [listing 1 of 2 here] | > 0.5 | 0.027 |  | 0.0813 |  | 
COc1cccc(/C=C2/C(=O)CC3(c4cccc(O)c4)CCN(C)C2C3)c1 (single isomer, unassigned; (-)) [listing 1 of 2 here] |  |  |  |  | 0.12 | 
COc1cccc(C23CCN(C)C(C2)/C(=C\c2ccccc2)C(=O)C3)c1 (single isomer, unassigned; (+)) [listing 2 of 2 here] |  |  |  |  | 2.8 | 
COc1cccc(/C=C2/C(=O)CC3(c4cccc(O)c4)CCN(C)C2C3)c1 (single isomer, unassigned; (-)) [listing 2 of 2 here] | > 0.4 | 0.0314 |  | 0.0463 |  | 
COc1cccc(/C=C2/C(=O)CC3(c4cccc(O)c4)CCN(C)C2C3)c1 (stereo in doubt; 6) [listing 1 of 2 here] |  |  |  |  | 0.18 | 
CN1CCC2(c3cccc(O)c3)CC(=O)/C(=C/c3ccc(Cl)c(Cl)c3)C1C2 (single isomer, unassigned; (+)) | 0.271 | 0.0045 |  | 0.0134 |  | 
COc1cccc(/C=C2/C(=O)CC3(c4cccc(O)c4)CCN(C)C2C3)c1 (single isomer, unassigned; (+)) [listing 1 of 2 here] | 0.175 | 0.0126 |  | 0.0382 |  | 
CN1CCC2(c3cccc(O)c3)CC(=O)/C(=C/c3cccc(Cl)c3)C1C2 (stereo in doubt; (-)-7) [listing 1 of 2 here] | 0.386 | 0.0476 | > 0.5 | 0.123 |  | 
CN1CCC2(c3cccc(O)c3)CC(=O)/C(=C/c3ccccc3)C1C2 (stereo in doubt; (-)-2) [listing 2 of 2 here] | 1.99 | 0.392 | 0.889 | 0.154 |  | 
COc1cccc(/C=C2/C(=O)CC3(c4cccc(O)c4)CCN(C)C2C3)c1 (single isomer, unassigned; (+)) [listing 2 of 2 here] |  |  |  |  | 157 | 
COc1ccc(/C=C2/C(=O)CC3(c4cccc(O)c4)CCN(C)C2C3)cc1 (single isomer, unassigned; (-)) [listing 2 of 2 here] |  |  |  |  | 0.1 | 
CN1CCC2(c3cccc(O)c3)CC(=O)/C(=C/c3ccccc3)C1C2 (single isomer, unassigned; (+)) [listing 1 of 2 here] |  |  |  |  | 79 | 
CN1CCC2(c3cccc(O)c3)CC(=O)/C(=C/c3ccc(Cl)c(Cl)c3)C1C2 (stereo in doubt; 3) |  |  |  | 0.0718 |  | 0.0653
CN1CCC2(c3cccc(O)c3)CC(=O)/C(=C/c3ccc(Cl)cc3)C1C2 (stereo in doubt; (+)-5) [listing 1 of 2 here] | 0.336 | 0.0064 |  | 0.0064 |  | 
CN1CCC2(c3cccc(O)c3)CC(=O)CC1C2 (single isomer, unassigned; (+)) | 0.505 | 0.0355 | 2.54 |  |  | 
COc1cccc(C23CCN(C)C(C2)/C(=C\c2ccccc2)C(=O)C3)c1 (stereo in doubt; 10) [listing 1 of 2 here] |  |  |  |  | 1.7 | 

SMILES | Ki [1] [µM] | Ki [2] [µM] | Ki [3] [µM] | Ki [4] [µM] | Ratio [5] | Ki [6] [µM]
CN1CCC2(c3cccc(O)c3)CC(=O)/C(=C/c3ccc(Cl)cc3)C1C2 (single isomer, unassigned; (-)) [listing 1 of 2 here] | > 0.5 | 0.0482 | > 0.5 | 0.0265 |  | 
CN1CCC2(c3cccc(O)c3)CC(=O)/C(=C/c3cccc(Cl)c3)C1C2 (stereo in doubt; (-)-7) [listing 2 of 2 here] |  |  |  |  | 0.25 | 
CN1CCC2(c3cccc(O)c3)CC(=O)/C(=C/c3cccc(Cl)c3)C1C2 (stereo in doubt; (+)-7) [listing 1 of 2 here] |  |  |  |  | 138 | 
CN1CCC2(c3cccc(O)c3)CC(=O)/C(=C/c3ccccc3)C1C2 (stereo in doubt; 2) [listing 1 of 2 here] |  |  |  | 0.037 |  | 0.0233
CN1CCC2(c3cccc(O)c3)CC(=O)/C(=C/c3cccc(Cl)c3)C1C2 (stereo in doubt; 7) [listing 1 of 2 here] | 0.222 | 0.0232 | 0.246 | 0.0345 |  | 
CN1CCC2(c3cccc(O)c3)CC(=O)CC1C2 (stereo in doubt; (-)-1) |  |  |  | 0.025 |  | 
CN1CCC2(c3cccc(O)c3)CC(=O)/C(=C/c3ccccc3)C1C2 (stereo in doubt; 2) [listing 2 of 2 here] |  |  |  |  | 0.63 | 
COc1cccc(/C=C2/C(=O)CC3(c4cccc(O)c4)CCN(C)C2C3)c1 (stereo in doubt; 6) [listing 2 of 2 here] | > 0.4 | 0.0118 | > 0.5 | 0.0443 |  | 
COc1ccc(/C=C2/C(=O)CC3(c4cccc(O)c4)CCN(C)C2C3)cc1 (stereo in doubt; 4) [listing 1 of 2 here] |  |  |  |  | 0.53 | 
CN1CCC2(c3cccc(O)c3)CC(=O)/C(=C/c3ccc(Cl)cc3)C1C2 (single isomer, unassigned; (-)) [listing 2 of 2 here] |  |  |  |  | 0.69 | 
COc1ccc(/C=C2/C(=O)CC3(c4cccc(O)c4)CCN(C)C2C3)cc1 (stereo in doubt; 4) [listing 2 of 2 here] | 0.0071 | 0.0041 |  | 0.035 |  | 
COc1ccc(/C=C2/C(=O)CC3(c4cccc(O)c4)CCN(C)C2C3)cc1 (single isomer, unassigned; (+)) [listing 2 of 2 here] |  |  |  |  | 88 | 
CN1CCC2(c3cccc(O)c3)CC(=O)/C(=C/c3ccc(Cl)cc3)C1C2 (stereo in doubt; (+)-5) [listing 2 of 2 here] |  |  |  |  | 119 | 
CN1CCC2(c3cccc(O)c3)CC(=O)/C(=C/c3cccc(Cl)c3)C1C2 (stereo in doubt; (+)-7) [listing 2 of 2 here] | 0.217 | 0.0118 | > 0.5 | 0.0224 |  | 
CN1CCC2(c3cccc(O)c3)CC(=O)/C(=C/c3cccc(Cl)c3)C1C2 (stereo in doubt; 7) [listing 2 of 2 here] |  |  |  |  | 1.5 | 
CN1CCC2(c3cccc(O)c3)CC(=O)/C(=C/c3ccccc3)C1C2 (single isomer, unassigned; (+)) [listing 2 of 2 here] | 0.735 | 0.0376 | 1.09 | 0.0165 |  | 
CN1CCC2(c3cccc(O)c3)CC(=O)/C(=C/c3ccc(Cl)c(Cl)c3)C1C2 (single isomer, unassigned; (-)) | > 0.5 | 0.0451 |  | 0.0355 |  | 
CN1CCC2(c3cccc(O)c3)CC(=O)/C(=C/c3ccc(Cl)cc3)C1C2 (stereo in doubt; 5) [listing 1 of 2 here] | > 1 | 0.0216 |  | 0.0095 |  | 
COc1cccc(C23CCN(C)C(C2)/C(=C\c2ccccc2)C(=O)C3)c1 (stereo in doubt; 10) [listing 2 of 2 here] | > 0.5 | > 0.25 | > 1 | 0.0817 |  | 0.138
CN1CCC2(c3cccc(O)c3)CC(=O)/C(=C/c3ccc(Cl)cc3)C1C2 (stereo in doubt; 5) [listing 2 of 2 here] |  |  |  |  | 4 | 
CN1CCC2(c3cccc(O)c3)CC(=O)/C(=C/c3ccc(I)cc3)C1C2 (single isomer, unassigned; (+)) | 0.321 | 0.0267 | > 1 | 0.0526 | 32 | 
